# Sampled rows, rich in hits. Any-hit rate of the full collection: about 1.1%.
# ERp5 block = ERp5 (human) disulfide isomerase inhibition. Q15084. ERp5 insulin aggregation, absorbance 650 nm, 90 min. inhibition, % at 9.99 µM. 350,000 tested, 0.05% active. AID 651711;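 active means mean replicate inhibition above about 25%, with every replicate also reaching it, limit read from the data, passing the limit was not always enough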
# PDI inh = PDI (human) enzyme inhibition | P07237 | PDI insulin aggregation turbidity, A650, 90 min | inhibition, % at 10 µM | 350,000 tested, 0.052% active;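 active means mean inhibition across replicates of 30% or more, whatever share of single replicates reach that level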
# Target sequence (P07237 whole entry, looked up): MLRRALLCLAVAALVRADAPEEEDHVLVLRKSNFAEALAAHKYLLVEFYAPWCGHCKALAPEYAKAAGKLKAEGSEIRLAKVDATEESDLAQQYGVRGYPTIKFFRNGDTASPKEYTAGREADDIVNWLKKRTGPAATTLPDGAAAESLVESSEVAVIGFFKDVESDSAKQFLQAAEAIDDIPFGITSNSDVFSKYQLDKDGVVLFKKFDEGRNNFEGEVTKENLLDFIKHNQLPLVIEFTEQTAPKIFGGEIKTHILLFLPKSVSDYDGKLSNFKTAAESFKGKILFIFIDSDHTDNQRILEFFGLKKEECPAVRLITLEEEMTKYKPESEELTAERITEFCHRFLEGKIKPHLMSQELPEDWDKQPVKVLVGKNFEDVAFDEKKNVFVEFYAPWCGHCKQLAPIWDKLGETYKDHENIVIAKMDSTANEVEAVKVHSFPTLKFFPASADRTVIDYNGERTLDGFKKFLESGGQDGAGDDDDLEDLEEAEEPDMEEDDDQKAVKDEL
# CAL PDZ FP-1 = inhibitors of human CAL PDZ peptide binding | purified CAL PDZ, TMR-peptide fluorescence polarization, 1 h | 330,000 tested, 0.02% active | inhibition, % at 20 µM;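 active means highest replicate inhibition of at least 40%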
#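 Material: tagged CAL PDZ protein CerCALP, purified; buffer or medium: sodium phosphate/NaCl buffer pH 7.4 with TCEP, IgG, Thesit; also added: fluorescent TMR peptide probe; schedule: 1 h incubation at room temperature before polarization reading; technique: fluorescence polarization from S- and P-plane intensities, G-factor corrected; control set: unlabelled peptide and DMSO controls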
# ERAP1 inh = ERAP1 (human) enzyme inhibition. 340,000 tested, 0.15% active. inhibition, % at 10.7 µM. recombinant ERAP1, Leu-AMC fluorescence, 60 min. Q9NZ08;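 active means mean replicate inhibition of at least 30%, or all replicates individually reaching that 30% level; inactive means mean below 30% and not every replicate reaching it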
# CAL PDZ FP-2 = inhibitors of human CAL PDZ peptide binding; purified CAL PDZ, TMR-peptide fluorescence polarization, 1 h; inhibition, % at 24.9 µM; 300,000 tested, 0.92% active;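 active means mean inhibition of at least 30% with at least half of replicates also reaching 30%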
# Rin1 Abl inh = blocks binding of human Rin1 to Abl. P00519+Q13671. TR-FRET Rin1/Abl binding, biochemical. inhibition, % at 7.35 µM. 360,000 tested, 0.4% active. AID 588664; in the data active means inhibition above about 5%, passing the limit was not always enough
# Hits are given with their value; 0 = inactive; - = no result given; + = active, no number.
SMILES,ERp5 block,PDI inh,CAL PDZ FP-1,ERAP1 inh,CAL PDZ FP-2,Rin1 Abl inh
O=C(C1=CC=CN2CCS(=O)(=O)N=C12)N1CCN(c2cccc(Cl)c2)CC1,0,0,0,0,0,0
CN(C)S(=O)(=O)c1ccc(NC(=O)CN2CCCCCC2)cc1,0,0,0,0,133,0
C=CCn1cnnc1SCC(=O)N(C)CC1COc2ccccc2O1 (centres undefined),0,0,0,0,48.0,0
CC(NC(=O)CCC(=O)c1ccccc1)c1ccc(F)cc1 (centres undefined),0,0,0,0,0,0
Cc1noc(C)c1S(=O)(=O)Nc1ccc2c(c1)C(=O)N([C@H](C)CO)C[C@@H](C)[C@@H](CN(C)S(=O)(=O)c1ccc(F)cc1)O2,0,-,-,0,-,-
C[C@H](CO)N1C[C@H](C)[C@H](CN(C)C)OCCCC[C@H](C)Oc2ccc(N(C)C)cc2C1=O,0,-,-,0,-,-
O=C(C[C@H]1C[C@H]2c3cc(NC(=O)c4cccnc4)ccc3O[C@H]2[C@H](CO)O1)NCC1CC1,0,-,-,0,-,-
CC(C)C(NC(=O)c1ccccc1Br)c1ccccc1 (centres undefined),0,0,0,0,0,0
O=C(CCN1CCCCC1)NCC[C@@H]1CC[C@@H](NC(=O)C2CCCCC2)[C@@H](CO)O1,0,-,-,0,-,-
CCN(CC)c1ccc(N2C(=O)c3ccccc3C2=O)cc1,0,0,-,0,101.7,0
CO[C@@H]1CN(C)C(=O)c2cc(NC(=O)Nc3ccccc3F)ccc2OC[C@@H](C)N(CC2CC2)C[C@H]1C,0,-,-,0,-,-
CCOC(=O)CSc1nnc(-c2ccc3ncccc3c2)n1C,0,0,0,0,+,0
Cn1c(=O)n(CC(=O)Nc2ccccc2)c2ccccc21,-,0,0,-,0,0
O=C(CC(F)(F)F)N1C[C@@H]2[C@H](c3ccccc31)[C@@H](CO)N2C(=O)C1CCOCC1,0,-,-,0,-,-
COc1cc(/C=C/C=C2/CC/C(=C/C=C/c3ccc(O)c(OC)c3)C2=O)ccc1O,0,38.9,0,0,0,0
Cc1ccc(S(=O)(=O)N(C)C[C@@H]2OCCCC[C@H](C)Oc3ccc(NC(=O)Nc4c(C)noc4C)cc3C(=O)N([C@@H](C)CO)C[C@@H]2C)cc1,0,-,-,0,-,-
CCCCn1nnc(NC(=O)c2ccc([N+](=O)[O-])cc2Cl)n1,0,0,0,0,67.3,0
Cc1ccccc1N1CCN(C(=O)C2CCC(=O)N(C3CCCC3)C2)CC1 (centres undefined),0,0,0,0,79,0
Cc1ccc(Oc2coc3cc(OC(=O)c4cccs4)ccc3c2=O)cc1,-,0,0,-,0,0
Cc1cc(=O)n2nc(N3CCCC(C(=O)N4CCOCC4)C3)sc2n1 (centres undefined),-,0,0,-,0,0
COc1ccccc1NC(=O)CN1CCCCCC1,0,0,0,0,47,0
CO[C@H]1CN(C)C(=O)c2ccc(NC(=O)C3CCC3)cc2OC[C@H](C)N(C(=O)NC(C)C)C[C@H]1C,0,-,-,0,-,-
CN(C)c1ccc(CNC(=O)CCS(=O)(=O)c2ccc3c(c2)oc(=O)n3C)cc1,0,0,0,0,63.2,0
O=C(CN1CCN(CC(=O)Nc2ccc(F)cc2)CC1)NCC1(N2CCOCC2)CCCCC1,0,0,0,0,0,0
CCCN(CC(=O)Nc1cc(C)on1)CC(=O)Nc1ccc(F)c(F)c1F,0,0,0,0,49,0
SMILES,ERp5 block,PDI inh,CAL PDZ FP-1,ERAP1 inh,CAL PDZ FP-2,Rin1 Abl inh
O=C(COc1ccc(Cl)cc1Cl)Nc1ccc(CN2CCOCC2)cc1,0,0,0,0,84,0
CCC1CCCCN1CCCNC(=O)c1ccc2c(c1)c(C)c(C)n2C (centres undefined),0,0,0,0,0,0
O=[N+]([O-])c1ccc(N=Nc2c(O)[nH]c3ccc(F)cc23)cc1,0,0,-,0,42.4,0
CSc1nc(-c2ccc(C)cc2)[nH]c1S(=O)(=O)c1ccccc1,-,0,-,-,35,0
Cc1cc(F)ccc1NC(=O)c1cc(S(=O)(=O)N2CCCC2)cn1C,0,-,0,0,69,0
C[C@@H]1CN([C@@H](C)CO)S(=O)(=O)c2ccc(C#Cc3ccccc3F)cc2O[C@H]1CN(C)CC1CC1,0,-,-,0,-,-
Cc1cc(C)c2c(c1)/C(=N/NC(=O)c1cc(C)oc1C)CCC2,0,0,0,0,0,0
O=[N+]([O-])c1ccc(-c2nc(Nc3cccc(O)c3)c3ccccc3n2)cc1,0,0,-,0,78.5,0
CCOC(=O)CN(C(=O)CSc1nnc(-c2cccc(OC)c2)o1)c1ccc(F)cc1,-,0,0,-,32,0
O=C(C1CC1)N1CC(=O)N2[C@H](CO)[C@H](c3ccc(-c4cccnc4)cc3)[C@H]2C1,0,-,-,0,-,-
Cc1csc(SC(C)C(=O)NCc2ccc3c(c2)OCO3)n1 (centres undefined),0,0,0,0,64,0
Cc1cc(C)nc(SCc2cc(=O)c(OC(=O)c3cc([N+](=O)[O-])ccc3Cl)co2)n1,-,0,0,-,0,0
Cc1cc(NC(=O)CSc2nnc(-c3ccncc3)n2C)n(-c2ccccc2)n1,0,0,0,0,77,0
COc1ccc2[nH]c(O)c(N=NC(=O)c3ccc(NS(=O)(=O)c4cccs4)cc3)c2c1,0,0,0,0,46.3,0
Cc1ccc(NS(=O)(=O)c2ccc(C(=O)N3CCN(c4ccccn4)CC3)cc2)cc1,-,0,0,-,0,0
COCC(=O)Nc1ccc2c(c1)[C@@H]1C[C@H](CC(=O)NCC3CC3)O[C@@H](CO)[C@@H]1O2,0,-,-,0,-,-
CCN(CC)CCn1c(=S)[nH]c2ccc(Br)cc2c1=O,0,0,0,0,87,0
CN(Cc1ccccc1)C(=O)COC(=O)c1cc([N+](=O)[O-])ccc1N1CCOCC1,0,0,0,0,-,0
Cc1ccc2ccccc2[n+]1CCCS(=O)(=O)[O-],-,0,0,-,0,0
CCCNC(=O)N(C)C[C@H]1Oc2cc(-c3ccc(C)cc3)ccc2S(=O)(=O)N([C@H](C)CO)C[C@@H]1C,0,-,-,0,-,-
COC(=O)c1ccc(N)cc1O,-,0,0,-,0,0
CN(C)CCC(C(=O)c1ccccc1)c1ccccn1 (centres undefined),-,0,0,-,85,0
Cc1ccccc1NC(=O)c1nc(S(C)(=O)=O)ncc1Cl,0,0,0,0,86,0
C[C@H]1CN([C@@H](C)CO)C(=O)c2cccc(NS(=O)(=O)c3ccc(Cl)cc3)c2O[C@H]1CN(C)CC1CC1,0,-,-,0,-,-
OCC1CCCCN1C(=S)NCc1ccco1 (centres undefined),0,0,0,0,64,0

# Screening data deposited in PubChem by several laboratories.
